We go through four substances from article PMC5955456 (Virulence, 2018).

No end group written: not given here.

One assay has as its system E. coli. The assay can be described thus: Viable count analysis. The assay is classed as cell-based, Escherichia coli. The following applies: GGL27 1 µM, 1 hour at 37°C, normal human citrated plasma; Fig. 3h. Put shortly: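 Mid-exponential E. coli grown in Todd-Hewitt broth and washed. 2 x 10^8 cfu/ml incubated 60 min at 37°C with test peptide in 100% human citrated plasma, or in plasma pretreated 3 h with IdeS (0.2 µg/µl) to remove IgG. Serial dilutions plated on TH agar overnight at 37°C; cfu counted and expressed as % survival, mean ± SD.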

In the next assay the test system is bacteria. Conditions: buffer with physiological salt content or plasma; ref [7]; cited from earlier work.
The test system of assay [1] is intrinsic pathway of coagulation. The assay can be described thus: aPTT clotting assay in crocodile plasma. It is filed as biochemical, crocodile (Crocodylus siamensis). The following applies: peptide 50 µM in citrated crocodile plasma; n=3; Fig. 4b; words.
For assay [2] the test system is unchanged. The assay is described as follows: aPTT clotting assay in turkey plasma. The assay is classed as biochemical. The following applies: peptide 50 µM in citrated turkey plasma; n=3; Fig. 4c; words.

With GGLIKTKRKRKKQRVKIAYEEIFVKNM [GGL27], in the assay on E. coli, the “killing of E. coli” value is recorded as about 100%. As for “LL-37: antibacterial peptide (LLGDFFRKSKEKIGKEFKRIVQRIKDFLRNLVPRTES; Antibacterial peptide LL-37; UniProt P49913 134-170, looked up)”, in the assay on bacteria, the “killing activity in physiological salt or plasma” value is “lose their killing activity”. Turning to “RGIIKIKRKRKKQPEKMVRDEIIIERI [American alligator]”, the aPTT clotting time entry in assay [1] was “clotting times were prolonged”.

On to “RRLIRIKKKKKQSLKTVGEEIIRGRIQ [Common turkey]”, for which, in assay [2], the aPTT clotting time entry is recorded as “shortened clotting time”.
